Results on 20 compounds are retold here after paper PMC3389222 (Bioorganic & medicinal chemistry letters, 2012).

Broadly, the microsomal CLint is the capacity of the preparation to metabolise the compound, expressed as a volume cleared per time. A higher microsomal CLint goes with rapid turnover. For orientation: EC50 means the concentration at which the effect is half-maximal. Usually EC90 stands for the concentration needed for an effect of 90%. The term CC50 denotes the concentration that lowers cell viability or growth by half. The low end stands for greater toxicity to the cells, the high end for lower toxicity to the cells.

The nature of data set [1]: Stability in human liver microsomes. The class given is in vitro ADME. As to conditions: for Elimination rate constant (k): 1 μM compound, 1 mg/mL microsomal protein; for microsomal CLint at 1 μM: human. An outline of the steps:
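Test compound incubated with human liver microsomes in potassium phosphate buffer. Samples taken at 5, 15, 30 and 60 min and analysed by LC-MS/MS. The elimination rate constant (k) was determined, and half-life (t1/2) and intrinsic clearance (CLint) were calculated from k.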
A general note: Liver microsomes are vesicles of endoplasmic reticulum, rich in cytochrome P450 enzymes.

Data set [2] relates to HCV 1b replicon. Briefly: HCV 1b replicon system, block of HCV replication. The class given is cell-based. Particulars: for EC90: read-out: HCV Replicon EC90. For orientation: In antiviral work, replicon cells carry a viral genome segment that copies itself.
Data set [3] relates to PBM cells.
The subject of data set [4] is PBM cells. Briefly: Cytotoxicity in PBM cells.
Data set [5] concerns HCV. As to conditions: read-out: in vitro potency (EC50); cited from earlier work.
Data set [6] deals with HCV. As to conditions: cited from earlier work.
Data set [7] is described as follows: Cytotoxicity in CEM cells. It is filed as cell-based. As to conditions: human.
The mark [8] stands for this setting: Hepatitis C virus, read-out: HCV Replicon EC50, HCV 1b replicon system.
Where [9] appears, read: Hepatitis C virus, read-out: HCV Replicon EC50.

Where two headings read alike, the source gives them in different places.

Regarding `COC(=O)N[C@H](C(=O)N1CCC[C@H]1c1nc(Cl)c(-c2ccc(-c3ccc(-c4[nH]c([C@@H]5CCCN5C(=O)[C@@H](NC(=O)OC)C(C)C)nc4Cl)cc3)cc2)[nH]1)C(C)C` [Compound 5b], in data set [1], the “Elimination rate constant (k)” value amounted to 0.0058 and the microsomal CLint at 1 μM is less than 8.6 µL/min/mg. For the same compound, the EC50 in data set [2] (setting [8]) is 0.0064 ± 0.003 nM.

As to `COC(=O)N[C@H](C(=O)N1CCC[C@H]1c1nc(I)c(-c2ccc(-c3ccc(-c4[nH]c([C@@H]5CCCN5C(=O)[C@@H](NC(=O)OC)C(C)C)nc4I)cc3)cc2)[nH]1)C(C)C` [Compound 5c], in data set [1], the “Elimination rate constant (k)” value turned out to be 0.018. In data set [3], the “toxicity in primary human lymphocytes relative to reference compound 1” value was “increased toxicity”. The EC50 in data set [2] (setting [8]) was found to be 0.0055 ± 0.0019 nM.

For `COC(=O)N[C@H](C(=O)N1C[C@@H](n2cc(C(=O)OC)nn2)C[C@H]1c1ncc(-c2ccc(-c3ccc(-c4cnc([C@@H]5C[C@H](n6cc(C(=O)OC)nn6)CN5C(=O)[C@@H](NC(=O)OC)C(C)C)[nH]4)cc3)cc2)[nH]1)C(C)C` [Compound 14], in data set [2] (setting [9]), the EC50 was more than 10 nM. Besides, the EC90 in data set [2] (Hepatitis C virus) was more than 10 nM.

As to `COC(=O)N[C@H](C(=O)N1CCC[C@H]1c1nc(-c2ccco2)c(-c2ccc(-c3ccc(-c4[nH]c([C@@H]5CCCN5C(=O)[C@@H](NC(=O)OC)C(C)C)nc4-c4ccco4)cc3)cc2)[nH]1)C(C)C` [Compound 7], in data set [2] (setting [8]), the EC50 amounted to 0.026 nM.

In the case of `COC(=O)N[C@H](C(=O)N1C[C@@H](N=[N+]=[N-])C[C@H]1c1nc(Br)c(-c2ccc(-c3ccc(-c4[nH]c([C@@H]5C[C@H](N=[N+]=[N-])CN5C(=O)[C@@H](NC(=O)OC)C(C)C)nc4Br)cc3)cc2)[nH]1)C(C)C` [Compound 19], the EC50 in data set [2] (setting [9]) came out at 0.0083 nM. The EC90 in data set [2] (Hepatitis C virus) was found to be 0.0553 nM.

Take `COC(=O)N[C@H](C(=O)N1CCC[C@H]1c1nc(F)c(-c2ccc(-c3ccc(-c4[nH]c([C@@H]5CCCN5C(=O)[C@@H](NC(=O)OC)C(C)C)nc4F)cc3)cc2)[nH]1)C(C)C` [Compound 5d]: in data set [1], the “Elimination rate constant (k)” value was 0.0056 and the microsomal CLint at 1 μM is less than 8.6 µL/min/mg. The EC50 in data set [2] (setting [8]) stood at 0.0068 ± 0.0033 nM. The “toxicity in primary human lymphocytes relative to reference compound 1” value in data set [4] is “increased toxicity”.

For `COC(=O)N[C@H](C(=O)N1CCC[C@H]1c1ncc(-c2ccc(-c3ccc(-c4[nH]c([C@@H]5CCCN5C(=O)[C@@H](NC(=O)OC)C(C)C)nc4F)cc3)cc2)[nH]1)C(C)C` [Compound 5e], the EC50 in data set [2] (setting [8]) is 0.0144 ± 0.004 nM.

Consider `COC(=O)N[C@H](C(=O)N1C[C@@H](N=[N+]=[N-])C[C@H]1c1nc(Cl)c(-c2ccc(-c3ccc(-c4[nH]c([C@@H]5C[C@H](N=[N+]=[N-])CN5C(=O)[C@@H](NC(=O)OC)C(C)C)nc4Cl)cc3)cc2)[nH]1)C(C)C` [Compound 18], for which, in data set [2] (setting [9]), the EC50 came out at 0.0112 nM. Moreover, the 90% effect concentration (EC90) in data set [2] (Hepatitis C virus) came out at 0.0746 nM.

For the compound `COC(=O)N[C@H](C(=O)N1C[C@H](N=[N+]=[N-])C[C@H]1c1ncc(-c2ccc(-c3ccc(-c4cnc([C@@H]5C[C@@H](N=[N+]=[N-])CN5C(=O)[C@@H](NC(=O)OC)C(C)C)[nH]4)cc3)cc2)[nH]1)C(C)C` [Compound 10], the half-maximal effective concentration (EC50) in data set [2] (setting [8]) came out at 0.0095 nM; in data set [2] (read-out: HCV Replicon EC50, HCV 1b replicon system), 0.0184 ± 0.0126 nM. Besides, the EC90 in data set [2] (Hepatitis C virus) turned out to be 0.0542 ± 0.0341 nM.

`COC(=O)N[C@H](C(=O)N1CCC[C@H]1c1nc(Br)c(-c2ccc(-c3ccc(-c4[nH]c([C@@H]5CCCN5C(=O)[C@@H](NC(=O)OC)C(C)C)nc4Br)cc3)cc2)[nH]1)C(C)C` [Compound 5a]: the “Elimination rate constant (k)” value in data set [1] was determined as 0.01. Moreover, the EC50 in data set [2] (setting [8]) was determined as 0.0059 ± 0.0039 nM.

As to `COC(=O)N[C@H](C(=O)N1C[C@H](N=[N+]=[N-])C[C@H]1c1nc(Cl)c(-c2ccc(-c3ccc(-c4[nH]c([C@@H]5C[C@@H](N=[N+]=[N-])CN5C(=O)[C@@H](NC(=O)OC)C(C)C)nc4Cl)cc3)cc2)[nH]1)C(C)C` [Compound 15], the EC50 in data set [2] (setting [9]) is 0.0047 nM. For the same compound, in data set [2] (Hepatitis C virus), the EC90 turned out to be 0.0096 nM.

On to `COC(=O)N[C@H](C(=O)N1CCC[C@H]1c1ncc(-c2ccc(-c3ccc(-c4cnc([C@@H]5CCCN5C(=O)[C@@H](NC(=O)OC)C(C)C)[nH]4)cc3)cc2)[nH]1)C(C)C` [BMS-790052], for which the EC50 in data set [5] is not above 0.05 nM; in data set [2] (setting [8]), 0.0042 ± 0.0015 nM. In data set [1], the “Elimination rate constant (k)” value is on record as 0.012. The viral load decline entry in data set [6] (after a single 100 mg dose) is “≈ 3.3 log10”. Also, the “toxicity after single dose” value in data set [6] (single 100 mg dose) is recorded as “no signs of toxicity”.

With `COC(=O)N[C@H](C(=O)N1C[C@@H](N=[N+]=[N-])C[C@H]1c1ncc(-c2ccc(-c3ccc(-c4cnc([C@@H]5C[C@H](N=[N+]=[N-])CN5C(=O)[C@@H](NC(=O)OC)C(C)C)[nH]4)cc3)cc2)[nH]1)C(C)C` [Compound 9], the EC50 in data set [2] (setting [8]) was 0.023 nM. Moreover, in data set [2] (Hepatitis C virus), the EC90 stood at 0.0352 nM.

Turning to `COC(=O)N[C@H](C(=O)N1CCC[C@H]1c1nc(-c2cccs2)c(-c2ccc(-c3ccc(-c4[nH]c([C@@H]5CCCN5C(=O)[C@@H](NC(=O)OC)C(C)C)nc4-c4cccs4)cc3)cc2)[nH]1)C(C)C` [Compound 8], the EC50 in data set [2] (setting [8]) worked out at 0.1 nM.

Turning to `COC(=O)N[C@H](C(=O)N1CCC[C@H]1c1nc(-c2ccccc2)c(-c2ccc(-c3ccc(-c4[nH]c([C@@H]5CCCN5C(=O)[C@@H](NC(=O)OC)C(C)C)nc4-c4ccccc4)cc3)cc2)[nH]1)C(C)C` [Compound 6], the EC50 in data set [2] (setting [8]) is 0.2 nM.

As to `COC(=O)N[C@H](C(=O)N1C[C@H](n2cc(-c3ccccc3)nn2)C[C@H]1c1ncc(-c2ccc(-c3ccc(-c4cnc([C@@H]5C[C@@H](n6cc(-c7ccccc7)nn6)CN5C(=O)[C@@H](NC(=O)OC)C(C)C)[nH]4)cc3)cc2)[nH]1)C(C)C` [Compound 11], in data set [2] (setting [9]), the EC50 worked out at 2.7 nM. The EC90 in data set [2] (Hepatitis C virus) was 9.2 nM.

For the compound `COC(=O)N[C@H](C(=O)N1C[C@@H](n2cc(-c3ccccc3)nn2)C[C@H]1c1ncc(-c2ccc(-c3ccc(-c4cnc([C@@H]5C[C@H](n6cc(-c7ccccc7)nn6)CN5C(=O)[C@@H](NC(=O)OC)C(C)C)[nH]4)cc3)cc2)[nH]1)C(C)C` [Compound 13], the concentration for an effect of 90% (EC90) in data set [2] (Hepatitis C virus) was more than 10 nM. In data set [7], this compound returned a half-maximal cytotoxic concentration (CC50) of more than 100000 nM.

Turning to `COC(=O)N[C@H](C(=O)N1C[C@H](n2cc(C(=O)OC)nn2)C[C@H]1c1ncc(-c2ccc(-c3ccc(-c4cnc([C@@H]5C[C@@H](n6cc(C(=O)OC)nn6)CN5C(=O)[C@@H](NC(=O)OC)C(C)C)[nH]4)cc3)cc2)[nH]1)C(C)C` [Compound 12], the EC50 in data set [2] (setting [9]) amounted to 0.0118 nM. The EC90 in data set [2] (Hepatitis C virus) turned out to be 0.0428 nM.

As for `COC(=O)N[C@H](C(=O)N1C[C@H](N=[N+]=[N-])C[C@H]1c1ncc(-c2ccc(-c3ccc(-c4[nH]c([C@@H]5C[C@@H](N=[N+]=[N-])CN5C(=O)[C@@H](NC(=O)OC)C(C)C)nc4Cl)cc3)cc2)[nH]1)C(C)C` [Compound 16], the EC50 in data set [2] (setting [8]) stood at 0.0063 nM.

As for `COC(=O)N[C@H](C(=O)N1C[C@H](N=[N+]=[N-])C[C@H]1c1nc(Br)c(-c2ccc(-c3ccc(-c4[nH]c([C@@H]5C[C@@H](N=[N+]=[N-])CN5C(=O)[C@@H](NC(=O)OC)C(C)C)nc4Br)cc3)cc2)[nH]1)C(C)C` [Compound 17], in data set [2] (setting [9]), the EC50 is 0.0026 nM. Also, the 90% effect concentration (EC90) in data set [2] (Hepatitis C virus) is 0.0216 nM.
